In ChEMBL document CHEMBL2440094, “Thiazolidinone-peptide hybrids as dengue virus protease inhibitors with antiviral activity in cell culture” (J Med Chem, 2013):
Calls of active or inactive are those of the source. No cut-off for these calls is given here.

Legend:
[1] = test system: Huh-7; assay: Cytotoxicity against human HuH7 cells at <50 uM after 48 hrs by firefly reporter assay; assay type: cell-based; conditions: huh-7, 48 h
Summary of the method: (§1)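 Uninfected Huh-7 cells stably expressing firefly luciferase, seeded 5000/well and incubated overnight at 37 °C. Compound added at 1.56–50 μM, plus 100, 200 and 400 μM, then incubated as for infected cells (further 48 h after the 4 h point). Firefly luminescence read with 70 μM luciferin and 2 mM ATP. Mean of three wells as percent of DMSO control.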

[2] = Inhibition of Dengue virus NS2B-NS3 protease expressed in Escherichia coli BL 21 (DE3) using Abz-Nle-Lys-Arg-Arg-Ser-3-(NO2)Tyr as substrate assessed as enzyme-inhibitor complex by Cornish-Bowden plot analysis; conditions: in the assay text read “Dixon plot” for “Cornish-Bowden plot”
Summary of the method: (§2)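 DEN2 NS2B–NS3 FRET assay run at inhibitor 0–6 μM (prior-series compounds 5–50 μM) and substrate 50, 100, 150 and 200 μM, in triplicate, with inner-filter correction. Ki from Dixon plots (1/v vs [I]) and Ki′ from Cornish-Bowden plots (S/v vs [I]). Inhibition mode assigned from these plots.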

[3] = test system: dengue virus type 2; assay: Antiviral activity against Dengue virus 2 infected in human Huh-7 cells assessed as inhibition of virus-induced plaque formation at 50 uM after 48; assay type: functional, organism-based
Summary of the method: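 Huh-7 cells seeded in 12-well plates and pretreated with compound (50 μM) for 4 h. Infected for 1 h with dengue reporter virus (MOI 5) in the presence of compound, then medium replaced with compound-containing DMEM. Supernatant harvested at 48 h and filtered. Titer determined by plaque assay on Vero cells. Mean ± SD of three independent experiments.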

[4] = test system: Dengue virus; assay: Inhibition of Dengue virus NS2B-NS3 protease expressed in Escherichia coli BL 21 (DE3) using Abz-Nle-Lys-Arg-Arg-Ser-3-(NO2)Tyr as substrate at 50 uM after 15 mins
[5] = biological target: Prothrombin (Homo sapiens) (UniProt P00734); assay: Inhibition of thrombin (unknown origin) using Boc-Val-Pro-Arg-AMC as substrate at 25 uM after 10 mins by continuous fluorimetric assay
Summary of the method: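 Thrombin (10 nM) preincubated 15 min with inhibitor (25 μM final) in 50 mM Tris-HCl pH 7.5, 150 mM NaCl, 0.05% Tween 20. Boc-Val-Pro-Arg-AMC then added to 50 μM (Km 16 μM). Fluorescence (ex 355 nm, em 460 nm) followed for 10 min as slope. Triplicate; percent inhibition versus no-inhibitor control.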

[6] = test system: Dengue virus; assay: Mixed type inhibition of Dengue virus NS2B-NS3 protease expressed in Escherichia coli BL 21 (DE3) using Abz-Nle-Lys-Arg-Arg-Ser-3-(NO2)Tyr as substrate by Cornish-Bowden plot analysis; summary of the method: as §2
[7] = test system: dengue virus type 2; assay: Antiviral activity against Dengue virus 2 infected in human Huh-7 cells assessed as inhibition of viral replication after 48 hrs by luciferase reporter gene assay; assay type: functional, organism-based; conditions: Huh-7, 48 h
Summary of the method: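 Huh-7 cells seeded 5000/well, incubated overnight at 37 °C, then given compound (1.56–50 μM final, 2-fold series in DMEM with 10% FCS). Dengue 2 renilla luciferase reporter virus (MOI 10) added 4 h later. After 48 h at 37 °C, cells lysed and renilla luminescence read with coelenterazine. At least four wells per concentration, expressed relative to DMSO control. EC50 by nonlinear regression.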

[8] = Permeability of the compound by PAMPA; assay type: ADME; conditions: read-out: permeability
Summary of the method: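 PAMPA with precoated trilayer lipid/oil/lipid membranes, donor wells holding 200 μM compound in PBS pH 7.4 (2% DMSO final), in triplicate. Incubated 5 h at room temperature. Donor and acceptor concentrations determined by UV plate reader or HPLC-UV against calibration curves. Pe and mass retention R calculated.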

[9] = test system: West Nile virus; assay: Inhibition of West Nile virus NS2B-NS3 protease expressed in Escherichia coli BL 21 (DE3) using Abz-Gly-Leu-Lys-Arg-Gly-Gly-3-(NO2)Tyr as substrate at 50 uM after 15 mins
[10] = Inhibition of Dengue virus NS2B-NS3 protease expressed in Escherichia coli BL 21 (DE3) using Abz-Nle-Lys-Arg-Arg-Ser-3-(NO2)Tyr as substrate after 15 mins
[11] = Inhibition of Dengue virus NS2B-NS3 protease expressed in Escherichia coli BL 21 (DE3) using Abz-Nle-Lys-Arg-Arg-Ser-3-(NO2)Tyr as substrate assessed as enzyme-substrate-inhibitor complex by Cornish-Bowden plot analysis; summary of the method: as §2
[12] = test system: Dengue virus; assay: Uncompetitive inhibition of Dengue virus NS2B-NS3 protease expressed in Escherichia coli BL 21 (DE3) using Abz-Nle-Lys-Arg-Arg-Ser-3-(NO2)Tyr as substrate by Cornish-Bowden plot analysis; summary of the method: as §2
[13] = test system: Dengue virus; assay: Displacement of aprotinin from Dengue virus NS2B-NS3 protease expressed in Escherichia coli BL 21 (DE3) by tryptophan fluorescence quenching assay
Summary of the method: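 Tryptophan quenching assay: DEN protease (4 μM) incubated with inhibitor at 0–50 μM, and also with inhibitor (50 μM) plus aprotinin (10 μM). Enzyme and aprotinin autofluorescence measured as negative control. Fluorescence read at ex 280 nm, em 330 nm; triplicate.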

[14] = test system: Dengue virus; assay: Competitive inhibition of Dengue virus NS2B-NS3 protease expressed in Escherichia coli BL 21 (DE3) using Abz-Nle-Lys-Arg-Arg-Ser-3-(NO2)Tyr as substrate by Cornish-Bowden plot analysis; summary of the method: as §2
[15] = test system: Huh-7; assay: Cytotoxicity against human HuH7 cells at 50 uM after 48 hrs by firefly reporter assay; assay type: cell-based; conditions: huh-7, 48 h; summary of the method: as §1
[16] = Solubility of the compound in PBS buffer; assay type: physicochemical
[17] = test system: Dengue virus; assay: Mixed/noncompetitive type inhibition of Dengue virus NS2B-NS3 protease expressed in Escherichia coli BL 21 (DE3) using Abz-Nle-Lys-Arg-Arg-Ser-3-(NO2)Tyr as substrate by Cornish-Bowden plot analysis; summary of the method: as §2
[18] = test system: Huh-7; assay: Cytotoxicity against human HuH7 cells at >100 uM after 48 hrs by firefly reporter assay; assay type: cell-based; conditions: huh-7, 48 h; summary of the method: as §1

inhibition [4] | inhibition [5] | inhibition [6] | EC50 [7] | Papp [8] | inhibition [9] | IC50 [10] | inhibition [12] | inhibition [13] | inhibition [14] | solubility [16] | inhibition [17] | Structure (SMILES) | Activity [1] | Ki [2] | inhibition [3] | Ki [11] | Activity [15] | Activity [18]
99.4% | 18% | Active | 41.1 µM | 1.11 ×10⁻⁶ cm/s | 88.2% | 3.2 µM | – | – | – | – | – | CCCC[C@H](NC(=O)[C@H](CCCCN)NC(=O)[C@H](CCCNC(=N)N)NC(=O)c1ccc(/C=C2\SC(=O)N(Cc3ccc(Cl)cc3)C2=O)cc1)C(N)=O | Non-toxic | 2.2 µM | inactive | 5.4 µM | – | –
99.4% | 9.6% | – | – | – | 97.9% | > 10 µM | Active | – | – | – | – | CCCC[C@H](NC(=O)[C@H](CCCCN)NC(=O)[C@H](CCCNC(=N)N)NC(=O)c1ccc(/C=C2\SC(=S)N(Cc3ccc(F)cc3)C2=O)cc1)C(N)=O | – | > 10 µM | – | 7.9 µM | – | –
98.2% | 16% | Active | 44.9 µM | 0.44 ×10⁻⁶ cm/s | 51.8% | 2.5 µM | – | – | – | – | – | CCCC[C@H](NC(=O)[C@H](CCCCN)NC(=O)[C@H](CCCNC(=N)N)NC(=O)c1ccc(/C=C2\SC(=O)N(C3CCCC3)C2=O)cc1)C(N)=O | – | 1.8 µM | – | 7.9 µM | – | –
98.6% | 17.3% | – | > 50 µM | – | 57.9% | 2.9 µM | – | Dose-dependent effect | Active | – | – | CCCC[C@H](NC(=O)[C@H](CCCCN)NC(=O)[C@H](CCCNC(=N)N)NC(=O)c1ccc(/C=C2\SC(=O)N(Cc3ccccc3)C2=O)cc1)C(N)=O | Non-toxic | 1.7 µM | – | > 10 µM | – | –
100% | 13.3% | – | 31.5 µM | – | 100% | > 10 µM | Active | – | – | Insoluble | – | CCCC[C@H](NC(=O)[C@H](CCCCN)NC(=O)[C@H](CCCNC(=N)N)NC(=O)c1ccc(/C=C2\SC(=S)N(Cc3ccc(Cl)cc3)C2=O)cc1)C(N)=O | Non-toxic | > 10 µM | Active | 8.6 µM | Toxic | –
99.6% | 6.2% | Active | 25.6 µM | – | 98.3% | 7.7 µM | – | – | – | Insoluble | – | CCCC[C@H](NC(=O)[C@H](CCCCN)NC(=O)[C@H](CCCNC(=N)N)NC(=O)c1ccc(/C=C2\SC(=S)N(CCc3ccccc3)C2=O)cc1)C(N)=O | Non-toxic | 13.6 µM | – | 5.1 µM | – | –
99.3% | 13.1% | – | – | – | 92.4% | 10.9 µM | – | – | – | – | Active | CCCC[C@H](NC(=O)[C@H](CCCCN)NC(=O)[C@H](CCCNC(=N)N)NC(=O)c1ccc(/C=C2\SC(=S)N(Cc3ccccc3)C2=O)cc1)C(N)=O | – | 8.8 µM | – | 5.5 µM | – | –
99.6% | 15% | – | 37.3 µM | 0.6 ×10⁻⁶ cm/s | 99% | 7.9 µM | – | – | – | – | Active | CCCC[C@H](NC(=O)[C@H](CCCCN)NC(=O)[C@H](CCCNC(=N)N)NC(=O)c1ccc(/C=C2\SC(=S)N(Cc3ccc(OC)cc3)C2=O)cc1)C(N)=O | – | 7.8 µM | – | 8.3 µM | – | –
96.8% | 15.3% | – | 37.2 µM | 0.82 ×10⁻⁶ cm/s | 57.8% | 3.5 µM | – | Dose-dependent effect | Active | – | – | CCCC[C@H](NC(=O)[C@H](CCCCN)NC(=O)[C@H](CCCNC(=N)N)NC(=O)c1ccc(/C=C2\SC(=O)N(CCc3ccccc3)C2=O)cc1)C(N)=O | Non-toxic | 1.8 µM | – | > 10 µM | – | –
99.2% | 14.2% | Active | 16.7 µM | 1.82 ×10⁻⁶ cm/s | 96.9% | 6.1 µM | – | – | – | – | – | CCCC[C@H](NC(=O)[C@H](CCCCN)NC(=O)[C@H](CCCNC(=N)N)NC(=O)c1ccc(/C=C2\SC(=S)N(C3CCCCC3)C2=O)cc1)C(N)=O | Non-toxic | 9.3 µM | Active | 4.4 µM | – | Toxic
99.4% | 20.3% | Active | – | 0.43 ×10⁻⁶ cm/s | 63.7% | 2.9 µM | – | – | – | – | – | CCCC[C@H](NC(=O)[C@H](CCCCN)NC(=O)[C@H](CCCNC(=N)N)NC(=O)c1ccc(/C=C2\SC(=O)N(Cc3ccc(F)cc3)C2=O)cc1)C(N)=O | – | 1.5 µM | – | 5.2 µM | – | –
99.1% | 10.9% | – | – | – | 96.3% | 7.5 µM | – | – | – | – | Active | CCCC[C@H](NC(=O)[C@H](CCCCN)NC(=O)[C@H](CCCNC(=N)N)NC(=O)c1ccc(/C=C2\SC(=S)N(Cc3ccc(C)cc3)C2=O)cc1)C(N)=O | – | 6.2 µM | – | 7.6 µM | – | –
101% | 9% | – | 48.8 µM | 0.87 ×10⁻⁶ cm/s | 94.2% | 11.6 µM | Active | – | – | – | – | CCCCC(C(=O)OC)N1C(=O)/C(=C/c2ccc(C(=O)N[C@@H](CCCNC(=N)N)C(=O)N[C@@H](CCCCN)C(=O)N[C@@H](CCCC)C(N)=O)cc2)SC1=S (some centres not stated) | – | > 10 µM | – | 5.3 µM | – | –
